From ChEMBL document CHEMBL1129336, “Ryanodine action at calcium release channels. 2. relation to substituents of the cyclohexane ring” (J Med Chem, 1996)

Experiments:
[1] = Inhibition of contraction on electrical stimulation of cardiac muscle using rat right ventricular muscle strips; format: functional, Muscle tissue
Summary of the method: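 Physiological function test on intact rat ventricular muscle strips, in which the read-out depends on both tissue penetration and receptor potency. Values are expressed as IC50 from three to five experiments; standard error is reported as percent of the mean.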

[2] = target: T1, Ryanodine receptor 2 (Canis lupus familiaris) (UniProt Q8WN72); assay: Displacement of [3H]ryanodine binding to ryanodine receptor(ryr) in canine left ventricular membranes; format: cell membranes
T1 sequence (whole entry): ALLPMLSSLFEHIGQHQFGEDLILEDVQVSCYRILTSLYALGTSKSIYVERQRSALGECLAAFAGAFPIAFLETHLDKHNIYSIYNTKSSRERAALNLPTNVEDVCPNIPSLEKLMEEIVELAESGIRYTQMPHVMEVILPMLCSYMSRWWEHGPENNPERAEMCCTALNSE
Summary of the method: (§1)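 Radioligand displacement assays of [3H]ryanodine binding at the ryanodine receptor, one each on rabbit skeletal muscle, mouse brain and canine ventricle preparations. Values are means of three to five experiments, each run in duplicate; standard error is reported as percent of the mean.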

[3] = target: Ryanodine receptor 1 (Oryctolagus cuniculus) (UniProt P11716); assay: Displacement of [3H]ryanodine from ryanodine receptor(ryr) of rabbit skeletal muscle; summary of the method: as §1
[4] = Inhibition of the contraction on electrical stimulation of cardiac muscle using rat right ventricular muscle strips; format: functional, tissue-based; settings: Muscle tissue
Summary of the method: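 Contractility test on intact rat ventricular muscle strips. The read-out reflects both tissue penetration and receptor action. Values are means of three to five experiments, expressed as IC50.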

[5] = Inhibitory activity against ryanodine receptor in Mouse brain; format: functional, tissue-based
[6] = Inhibitory activity against ryanodine receptor in rabbit muscle; format: functional, Oryctolagus cuniculus
Summary of the method: (§2)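 Ryanodine receptor binding assays on tissue preparations. Values are means of three to five experiments, each run in duplicate. Results are reported as Ki for the cardiac ventricle preparation.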

[7] = target: Ryanodine receptor 2 (Mus musculus) (UniProt E9Q401); assay: Displacement of [3H]ryanodine from ryanodine receptor(ryr) of Mouse brain
[8] = target: T2, Ryanodine receptor 2 (Canis lupus familiaris, UniProt Q8WN72); assay: Binding affinity towards ryanodine receptor in canine ventrical preparation; summary of the method: as §2
T2 sequence (Q8WN72 whole entry): T1 sequence (whole entry)

Ryanodine receptor 1 (Oryctolagus cuniculus), sequence (P11716 whole entry): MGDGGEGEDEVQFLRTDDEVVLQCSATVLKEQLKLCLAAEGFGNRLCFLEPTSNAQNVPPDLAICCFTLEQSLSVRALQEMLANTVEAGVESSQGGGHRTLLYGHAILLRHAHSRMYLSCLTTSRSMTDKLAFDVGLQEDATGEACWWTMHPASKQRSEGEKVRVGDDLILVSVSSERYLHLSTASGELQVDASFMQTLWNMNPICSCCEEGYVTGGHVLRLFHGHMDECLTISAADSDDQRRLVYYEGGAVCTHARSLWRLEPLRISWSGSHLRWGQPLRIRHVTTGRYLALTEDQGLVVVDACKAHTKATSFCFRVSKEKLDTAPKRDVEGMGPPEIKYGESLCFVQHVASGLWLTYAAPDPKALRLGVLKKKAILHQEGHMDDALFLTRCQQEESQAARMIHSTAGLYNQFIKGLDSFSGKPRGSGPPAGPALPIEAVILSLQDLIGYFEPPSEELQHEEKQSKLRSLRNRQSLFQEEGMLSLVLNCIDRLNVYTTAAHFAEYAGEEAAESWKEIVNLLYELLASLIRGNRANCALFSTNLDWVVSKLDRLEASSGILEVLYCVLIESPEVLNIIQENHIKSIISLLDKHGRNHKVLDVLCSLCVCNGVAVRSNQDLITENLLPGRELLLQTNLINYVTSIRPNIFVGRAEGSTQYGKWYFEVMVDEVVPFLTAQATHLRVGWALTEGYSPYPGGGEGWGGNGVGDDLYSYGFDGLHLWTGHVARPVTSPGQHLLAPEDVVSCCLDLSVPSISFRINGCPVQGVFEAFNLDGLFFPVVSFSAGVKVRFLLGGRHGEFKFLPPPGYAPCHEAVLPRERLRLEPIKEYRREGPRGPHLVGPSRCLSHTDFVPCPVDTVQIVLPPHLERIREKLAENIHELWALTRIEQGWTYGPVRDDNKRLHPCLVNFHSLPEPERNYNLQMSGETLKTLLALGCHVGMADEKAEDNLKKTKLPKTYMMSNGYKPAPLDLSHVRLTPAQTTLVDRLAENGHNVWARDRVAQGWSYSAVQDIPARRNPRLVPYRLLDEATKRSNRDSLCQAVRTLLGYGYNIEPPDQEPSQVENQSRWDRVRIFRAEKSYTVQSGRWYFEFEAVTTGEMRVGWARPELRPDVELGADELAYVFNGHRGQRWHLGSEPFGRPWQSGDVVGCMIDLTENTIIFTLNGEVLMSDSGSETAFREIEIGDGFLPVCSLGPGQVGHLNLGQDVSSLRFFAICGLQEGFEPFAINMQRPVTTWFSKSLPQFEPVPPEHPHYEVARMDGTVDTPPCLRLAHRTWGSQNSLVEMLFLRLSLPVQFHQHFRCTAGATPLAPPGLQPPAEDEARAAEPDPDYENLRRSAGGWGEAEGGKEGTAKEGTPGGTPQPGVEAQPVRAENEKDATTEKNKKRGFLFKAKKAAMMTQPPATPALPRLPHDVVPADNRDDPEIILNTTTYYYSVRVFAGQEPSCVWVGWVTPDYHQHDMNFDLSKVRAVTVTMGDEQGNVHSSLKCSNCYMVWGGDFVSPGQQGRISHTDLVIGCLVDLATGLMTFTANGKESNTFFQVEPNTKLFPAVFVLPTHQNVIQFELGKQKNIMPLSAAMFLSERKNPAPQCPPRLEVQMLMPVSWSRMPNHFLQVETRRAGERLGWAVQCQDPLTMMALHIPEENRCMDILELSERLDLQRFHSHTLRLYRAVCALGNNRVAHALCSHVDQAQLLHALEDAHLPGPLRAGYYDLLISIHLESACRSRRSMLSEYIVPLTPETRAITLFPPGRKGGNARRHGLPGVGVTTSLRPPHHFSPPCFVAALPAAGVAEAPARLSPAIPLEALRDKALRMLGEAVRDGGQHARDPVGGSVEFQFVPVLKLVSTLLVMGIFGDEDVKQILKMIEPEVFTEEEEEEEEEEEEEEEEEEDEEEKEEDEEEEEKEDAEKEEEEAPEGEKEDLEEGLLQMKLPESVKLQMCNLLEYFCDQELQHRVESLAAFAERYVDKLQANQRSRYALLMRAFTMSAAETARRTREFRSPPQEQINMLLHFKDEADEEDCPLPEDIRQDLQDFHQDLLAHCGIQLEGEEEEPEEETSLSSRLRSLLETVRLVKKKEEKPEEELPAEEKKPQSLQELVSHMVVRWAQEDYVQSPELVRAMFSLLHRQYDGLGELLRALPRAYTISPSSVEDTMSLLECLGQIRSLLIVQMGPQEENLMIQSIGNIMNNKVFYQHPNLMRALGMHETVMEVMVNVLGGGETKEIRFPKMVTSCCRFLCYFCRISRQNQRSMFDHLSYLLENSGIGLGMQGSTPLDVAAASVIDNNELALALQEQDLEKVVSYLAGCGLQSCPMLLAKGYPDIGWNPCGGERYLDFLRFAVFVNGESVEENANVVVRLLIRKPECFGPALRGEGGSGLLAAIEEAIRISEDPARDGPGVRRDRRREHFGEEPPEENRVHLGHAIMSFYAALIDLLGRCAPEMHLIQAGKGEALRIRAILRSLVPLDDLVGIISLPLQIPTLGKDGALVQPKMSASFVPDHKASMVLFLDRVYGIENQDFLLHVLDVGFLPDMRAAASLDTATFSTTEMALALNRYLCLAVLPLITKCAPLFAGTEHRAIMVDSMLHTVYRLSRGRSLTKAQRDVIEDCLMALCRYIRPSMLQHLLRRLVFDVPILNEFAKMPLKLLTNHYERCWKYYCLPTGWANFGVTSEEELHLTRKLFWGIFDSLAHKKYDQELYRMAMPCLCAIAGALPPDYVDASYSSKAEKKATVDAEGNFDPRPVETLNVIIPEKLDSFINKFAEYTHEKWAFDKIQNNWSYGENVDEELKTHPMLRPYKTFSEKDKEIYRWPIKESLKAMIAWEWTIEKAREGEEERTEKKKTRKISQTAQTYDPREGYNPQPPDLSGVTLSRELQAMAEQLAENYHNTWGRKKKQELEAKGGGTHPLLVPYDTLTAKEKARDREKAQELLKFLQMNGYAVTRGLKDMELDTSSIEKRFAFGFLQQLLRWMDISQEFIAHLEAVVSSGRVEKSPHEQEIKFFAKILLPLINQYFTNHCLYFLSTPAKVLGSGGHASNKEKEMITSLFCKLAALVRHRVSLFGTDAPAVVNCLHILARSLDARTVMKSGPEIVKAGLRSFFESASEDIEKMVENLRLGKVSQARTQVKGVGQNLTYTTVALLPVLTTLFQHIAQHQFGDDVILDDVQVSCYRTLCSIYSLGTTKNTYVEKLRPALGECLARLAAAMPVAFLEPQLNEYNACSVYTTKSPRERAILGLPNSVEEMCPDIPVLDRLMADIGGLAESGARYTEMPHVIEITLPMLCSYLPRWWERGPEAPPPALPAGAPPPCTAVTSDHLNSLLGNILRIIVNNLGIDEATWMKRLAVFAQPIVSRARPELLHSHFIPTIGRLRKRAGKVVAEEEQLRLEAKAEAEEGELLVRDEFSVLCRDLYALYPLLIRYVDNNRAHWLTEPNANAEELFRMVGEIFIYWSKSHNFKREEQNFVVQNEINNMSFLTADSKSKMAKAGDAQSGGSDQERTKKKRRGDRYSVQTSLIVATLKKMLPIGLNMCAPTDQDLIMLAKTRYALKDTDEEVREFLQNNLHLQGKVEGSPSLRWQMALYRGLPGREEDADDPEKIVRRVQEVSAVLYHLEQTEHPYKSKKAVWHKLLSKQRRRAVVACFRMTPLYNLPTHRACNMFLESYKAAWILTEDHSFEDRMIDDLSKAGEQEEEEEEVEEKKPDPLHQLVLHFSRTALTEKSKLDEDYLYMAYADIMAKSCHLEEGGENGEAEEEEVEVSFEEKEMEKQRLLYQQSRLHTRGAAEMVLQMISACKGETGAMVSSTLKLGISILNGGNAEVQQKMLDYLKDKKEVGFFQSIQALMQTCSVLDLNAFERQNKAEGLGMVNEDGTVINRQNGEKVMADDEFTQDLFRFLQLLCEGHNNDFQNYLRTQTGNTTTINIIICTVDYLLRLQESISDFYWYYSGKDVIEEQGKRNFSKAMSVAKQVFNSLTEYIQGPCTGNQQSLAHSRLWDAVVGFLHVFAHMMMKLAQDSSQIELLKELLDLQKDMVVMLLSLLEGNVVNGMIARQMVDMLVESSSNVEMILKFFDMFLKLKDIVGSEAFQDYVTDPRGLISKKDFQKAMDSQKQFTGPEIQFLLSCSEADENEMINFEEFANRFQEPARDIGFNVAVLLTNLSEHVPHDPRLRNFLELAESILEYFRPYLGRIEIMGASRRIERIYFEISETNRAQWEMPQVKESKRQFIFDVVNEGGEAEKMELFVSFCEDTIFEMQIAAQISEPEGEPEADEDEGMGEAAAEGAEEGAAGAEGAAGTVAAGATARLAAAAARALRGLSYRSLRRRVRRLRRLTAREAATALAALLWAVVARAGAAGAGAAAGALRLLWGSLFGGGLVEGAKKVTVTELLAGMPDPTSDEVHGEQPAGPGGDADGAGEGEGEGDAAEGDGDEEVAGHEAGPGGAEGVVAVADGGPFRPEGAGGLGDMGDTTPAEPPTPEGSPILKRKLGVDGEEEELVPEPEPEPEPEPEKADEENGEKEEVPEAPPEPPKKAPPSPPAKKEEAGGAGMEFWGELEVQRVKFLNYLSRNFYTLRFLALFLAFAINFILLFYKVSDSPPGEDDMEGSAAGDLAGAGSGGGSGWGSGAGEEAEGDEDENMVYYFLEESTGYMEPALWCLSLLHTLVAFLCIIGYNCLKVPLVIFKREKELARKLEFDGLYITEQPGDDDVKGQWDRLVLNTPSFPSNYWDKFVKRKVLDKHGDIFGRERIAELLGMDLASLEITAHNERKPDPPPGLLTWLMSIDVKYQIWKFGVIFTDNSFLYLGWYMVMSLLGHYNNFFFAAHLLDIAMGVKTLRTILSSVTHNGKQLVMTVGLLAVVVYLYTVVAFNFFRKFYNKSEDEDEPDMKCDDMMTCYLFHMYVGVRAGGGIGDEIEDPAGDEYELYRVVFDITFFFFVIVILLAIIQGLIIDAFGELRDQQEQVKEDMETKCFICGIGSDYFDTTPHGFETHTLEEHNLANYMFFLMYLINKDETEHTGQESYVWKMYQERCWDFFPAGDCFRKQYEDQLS

Row | Structure (SMILES) | Relative activity [1] | Relative activity [2] | Relative activity [3] | further results
1 | CC(C)C1(O)C(OC(=O)c2ccc[nH]2)C2(O)C3(C)CC4(O)OC5(CC(O)CCC35O)C2(O)C41C (stereo not given) | 28 | 0.42 | 0.2 | 
2 | CC1=CCC2(O)C3(C)CC4(O)OC2(C1O)C1(O)C3(O)C(OC(=O)c2ccc[nH]2)C(O)(C(C)C)C41C (stereo not given) | 11 |  | 26 | 
3 | CC1CCC2(O)C3(C)CC4(O)OC2(NC1=O)C1(O)C3(O)C(OC(=O)c2ccc[nH]2)C(O)(C(C)C)C41C (stereo not given) | 11 | 7.4 | 42 | 
4 | CO/N=C1\C(C)CCC2(O)C3(C)CC4(O)OC12C1(O)C3(O)C(OC(=O)c2ccc[nH]2)C(O)(C(C)C)C41C (stereo not given) | 34 | 17 | 13 | 
5 | CC1CCC2(O)C3(C)CC4(O)OC2(C1O)C1(O)C3(O)C(OC(=O)c2ccc[nH]2)C(O)(C(C)C)C41C (stereo not given) | 34 |  | 97 | 
6 | CONC1C(C)CCC2(O)C3(C)CC4(O)OC12C1(O)C3(O)C(OC(=O)c2ccc[nH]2)C(O)(C(C)C)C41C (stereo not given) | 31 | 36 | 68 | 
7 | C=C1CCC2(O)C3(C)CC4(O)OC2(C1OC(=O)c1ccccc1)C1(O)C3(O)C(OC(=O)c2ccc[nH]2)C(O)(C(C)C)C41C (stereo not given) |  |  | 3.9 | 
8 | CC(C)[C@@]1(O)[C@@H](OC(=O)c2cc[nH]c2)[C@@]2(O)[C@]3(C)C[C@@]4(O)O[C@@]5([C@H](O)[C@@H](C)CC[C@]35O)[C@@]2(O)[C@@]41C [RYANODINE] |  |  | 100 | IC50 [4]: 34 nM; IC50 [5]: 3.3 nM; IC50 [6]: 3.5 nM; Relative activity [7]: 100
9 | CC(C)[C@@]1(O)[C@@H](OC(=O)c2ccc[nH]2)[C@@]2(O)[C@@]3(C)C[C@]4(O)O[C@@]5([C@H](O)[C@@H](C)CC[C@]35O)[C@@]2(O)[C@@]14C [RYANODINE] |  |  |  | Ki [8]: 1.8 nM
10 | CC1CCC2(O)C3(C)CC4(O)OC2(C1N)C1(O)C3(O)C(OC(=O)c2ccc[nH]2)C(O)(C(C)C)C41C (stereo not given) |  |  | 68 | 
11 | CC(C)C1(O)C(OC(=O)c2ccc[nH]2)C2(O)C3(C)CC4(O)OC5(CCCCC35O)C2(O)C41C (stereo not given) |  |  | 6.5 | 
